Data on 19 compounds can be found in ChEMBL document CHEMBL1126276, “Synthesis and antimalarial properties of 1-imino derivatives of 7-chloro-3-substituted-3,4-dihydro-1,9(2H,10H)-acridinediones and related structures” (J Med Chem, 1992).

In data set [1] the test system is Plasmodium berghei. In words: (§1) Antimalarial activity in Plasmodium berghei infected mice (Mus musculus) after 40 mg/kg subcutaneous dose. The format is functional. The procedure, abridged:
(§2)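 […] in mice infected with a normal drug-sensitive P. berghei strain. Compound dissolved or suspended in sesame or peanut oil, given as a single subcutaneous dose 72 h postinfection.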

Data set [2] concerns Plasmodium berghei. Briefly: Antimalarial activity Plasmodium berghei infected mice (Mus musculus) after 640 mg/kg subcutaneous dose. The format is functional. Put shortly: as §2
Data set [3] deals with Plasmodium berghei. Briefly: Antimalarial activity was measured against mice (Mus musculus) infected with Plasmodium berghei by subcutaneous administration of 160 mg/kg dose. It is filed as organism-based. Details: dose 160 mg/kg, route subcutaneous. The note with it: in vivo, sc. Put shortly: as §2
Data set [4] has as its system Plasmodium berghei. Briefly: Antimalarial activity in Plasmodium berghei infected mice (Mus musculus) after 160 mg/kg subcutaneous dose. It is filed as functional. The procedure, abridged: as §2
Data set [5] has as its system Plasmodium berghei. In words: Antimalarial activity was measured against mice (Mus musculus) infected with Plasmodium berghei by subcutaneous administration of 640 mg/kg dose. It is filed as organism-based. On the set-up: dose 640 mg/kg, route subcutaneous. The note with it: in vivo, sc. Put shortly: as §2
The subject of data set [6] is Plasmodium berghei. The description is as §1. It is filed as functional. Put shortly: (§3)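 Normal drug-sensitive P. berghei strain in mice. Compound dissolved or suspended in sesame or peanut oil, given parenterally as a single subcutaneous dose 72 h postinfection.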
The source holds these as a separate data set.

For data set [7], the system named is Plasmodium berghei. Briefly: Antimalarial activity in Plasmodium berghei infected mice (Mus musculus) after subcutaneous 160 mg/kg dose. It is filed as functional. The procedure, abridged:
as §3

Data set [8] has as its system Plasmodium berghei. Briefly: Antimalarial activity in Plasmodium berghei infected mice (Mus musculus) after 320 mg/kg subcutaneous dose. The format is functional. The procedure, abridged:
as §2

Data set [9] relates to Plasmodium berghei. In words: (§4) Antimalarial activity in Plasmodium berghei infected mice (Mus musculus) after 80 mg/kg subcutaneous dose. It is filed as functional. Put shortly:
as §3

For data set [10], the system named is Plasmodium berghei. In words: Antimalarial activity in Plasmodium berghei infected mice (Mus musculus) after subcutaneous 320 mg/kg dose. It is filed as functional. Put shortly:
as §3

Data set [11] deals with Plasmodium berghei. Briefly: Antimalarial activity in Plasmodium berghei infected mice (Mus musculus) after subcutaneous 640 mg/kg dose. The format is functional. Put shortly:
as §3

The test system of data set [12] is Plasmodium berghei. In words: (§5) Antimalarial activity in Plasmodium berghei infected mice (Mus musculus) after 20 mg/kg subcutaneous dose. It is filed as functional. Put shortly: as §2
Data set [13] has as its system Plasmodium berghei. The data set is described as §5. The format is functional. Put shortly:
as §3
The source holds these as a separate data set.

Data set [14] has as its system Plasmodium berghei. The data set is described as §4. It is filed as functional. Put shortly:
as §2
This is another data set of the same source.

The subject of data set [15] is Plasmodium berghei. Briefly: Antimalarial activity was measured against mice (Mus musculus) infected with Plasmodium berghei by subcutaneous administration of 320 mg/kg dose. It is filed as organism-based. On the set-up: dose 320 mg/kg, route subcutaneous. As to conditions: in vivo, sc. Put shortly: as §2

Turning to `O=C(O)c1ccc(C2CC(=O)c3c(n(O)c4ccc(Cl)cc4c3=O)C2)cc1` (stereo unspecified), the “Delta mean survival time” value in data set [1] is reported as -0.1; in [2], 0.9; in data set [4], -0.1. Also, the entries for the “No. of toxic deaths” value in data set [3] and in data set [5] were 1 and 4, respectively.
With `CC1/C(=N\CCCN(C)C)c2c(nc3ccc(Cl)cc3c2O)CC1c1ccc(Cl)cc1Cl` (stereo unspecified), the “No. of cured mice” value in data set [6] was determined as 4; in data set [7], 5; in data set [9], 5; in data set [10] it was 4; in [11], 3; in data set [13], 3. The “Delta mean survival time” value in data set [8] came to 3.9; in [1], 19.9; in data set [12] it was 0.1; in data set [2], 2.9.
As for `CC1/C(=N\CCCN(C)C)c2c(n(O)c3ccc(Cl)cc3c2=O)CC1c1ccc(Cl)cc1Cl` (stereo unspecified), the “No. of cured mice” value in [6] worked out at 5; in data set [7], 5; in [9], 4; in data set [10] it was 4; in data set [11] it was 1; in data set [13], 1. In addition, the “Delta mean survival time” value was 2.8 in [8], 16.8 in data set [14], 11.1 in [12] and 1.8 in data set [2].
As for `CCN(CC)CCCC/N=C1\CC(c2ccc(C(F)(F)F)cc2)Cc2c1c(=O)c1cc(Cl)ccc1n2O` (stereo unspecified), the “No. of cured mice” value in data set [6] stood at 4; in [7], 5; in [9], 5; in data set [10] it was 4; in data set [13], 2. Also, the figures for the “Delta mean survival time” value in data set [1] and in [12] were 10.5 and 14, respectively. Further, in [5], the “No. of toxic deaths” value is reported as 4.
`CC1/C(=N\CCCN(C)C)c2c(nc3ccc(Cl)cc3c2O)CC1c1ccc(C(F)(F)F)cc1` (stereo in doubt; cis): the “No. of cured mice” value in data set [6] turned out to be 5; in data set [7] (160 mg/kg), 4; in [9] it was 5; in data set [13] (20 mg/kg), 4. For the same compound, the “Delta mean survival time” value came out at 3.1 in data set [8] (320 mg/kg), 10.7 in data set [12] (20 mg/kg), 2.3 in data set [2] (640 mg/kg) and 3 in data set [4]. Besides, the “No. of toxic deaths” value in data set [5] was determined as 1.
For the compound `CCc1ccc2nc3c(c(O)c2c1)/C(=N/CCCN(C)C)CC(c1ccc(C(F)(F)F)cc1)C3` (stereo unspecified), the “Delta mean survival time” value turned out to be 0.6 in data set [1], 1.4 in [2] and 1.9 in data set [4]. Besides, the “No. of toxic deaths” value is listed as 1 in data set [3] and 4 in data set [5].
For `CC1/C(=N\CCCN(C)C)c2c(nc3ccc(Cl)cc3c2O)CC1c1ccc(C(F)(F)F)cc1` (stereo in doubt; trans), the “No. of cured mice” value in data set [7] (160 mg/kg) is 5; in data set [10] it was 4; in data set [11], 1; in data set [13] (20 mg/kg), 1. Moreover, the figures for the “Delta mean survival time” value in [8] (320 mg/kg), in [12] (20 mg/kg) and in data set [2] (640 mg/kg) were 3.7, 11 and 2.7, respectively.
As for `CCCCNC(CC)C/N=C1\CC(c2ccc(C(F)(F)F)cc2)Cc2c1c(=O)c1cc(Cl)ccc1n2O` (stereo unspecified), the “No. of cured mice” value turned out to be 2 in [6]; 5 in data set [7]; 4 in [9]; 5 in data set [10]; 4 in data set [11]; 2 in [13]. Moreover, the “Delta mean survival time” value in data set [1] is 7.7; in data set [12], 6. The “No. of toxic deaths” value in [5] is recorded as 1.
Regarding `O=C1CC(c2ccc(Cl)cc2Cl)Cc2nc3ccc(Cl)cc3c(O)c21` (stereo unspecified), the “No. of cured mice” value in [6] is recorded as 3; in [7] it was 4; in [9], 4; in [10], 5; in data set [11] it was 5; in data set [13], 2. The “Delta mean survival time” value in [1] is 18.1; in data set [14], 15.8; in [12] it was 10.3; in data set [4], 17.8.
In the case of `CN(C)CCC/N=C1\CC(c2ccc(Cl)cc2Cl)Cc2c1c(=O)c1cc(Cl)ccc1n2O` (stereo unspecified), the “No. of cured mice” value in data set [6] amounted to 5; in data set [7], 5; in [11] it was 4; in data set [13], 4. In addition, the “Delta mean survival time” value in data set [12] was found to be 10.6. Besides, the “No. of toxic deaths” value in [5] is listed as 1.
As to `CCN(CC)CC/N=C1\CC(c2ccc(Cl)c(Cl)c2)Cc2c1c(=O)c1cc(Cl)ccc1n2O` (stereo unspecified), the “No. of cured mice” value in data set [6] amounted to 3; in data set [7], 5; in [9] it was 3; in data set [10], 5; in [11], 5; in data set [13] it was 1. In addition, the “Delta mean survival time” value in data set [1] was found to be 8.8; in [14], 12.7; in [12], 10.5.
For the compound `CCN(CC)CC/N=C1\CC(c2ccc(Cl)c(Cl)c2)Cc2nc3ccc(Cl)cc3c(O)c21` (stereo unspecified), the “No. of cured mice” value in data set [6] is 4; in data set [7] it was 5; in data set [9], 4; in [10] it was 3; in data set [11] it was 5; in data set [13], 2. The “Delta mean survival time” value in [8] is reported as 20; in [1] it was 8; in [14], 8; in data set [12], 9.3.
Turning to `CCN(CC)CCCCCCC/N=C1\CC(c2ccc(Cl)cc2Cl)Cc2nc3ccc(Cl)cc3c(O)c21` (stereo unspecified), the “No. of cured mice” value in [6] worked out at 4; in data set [7], 4; in data set [9], 5; in data set [10] it was 4; in data set [11], 5; in [13], 4. Also, the “Delta mean survival time” value turned out to be 3.7 in data set [8], 9.7 in data set [1], 6.7 in [12] and 0.7 in data set [4].
In the case of `CCN(CC)CC(C)(C)C/N=C1\CC(c2ccc(C(F)(F)F)cc2)Cc2c1c(=O)c1cc(Cl)ccc1n2O` (stereo unspecified), the “No. of cured mice” value amounted to 3 in data set [6]; 5 in [7]; 4 in data set [9]; 5 in data set [10]; 3 in [11]; 3 in [13]. The “Delta mean survival time” value in data set [1] amounted to 11.2; in data set [14] it was 12.5; in [12] it was 13. The “No. of toxic deaths” value in data set [5] is 2.
Regarding `O=C1CC(c2ccc(C(F)(F)F)cc2)Cc2c1c(=O)c1cc(Cl)ccc1n2O` (stereo unspecified) [FLOXACRINE], the “No. of cured mice” value in data set [6] worked out at 5; in data set [7] it was 5; in data set [9], 5; in data set [10] it was 5; in data set [11], 3; in data set [13] it was 4. In addition, the results for the “Delta mean survival time” value in data set [12] and in data set [2] were 8.9 and 3.4, respectively.
As to `CCN(CC)CC(C)(C)C/N=C1\CC(c2ccc(C(F)(F)F)cc2)Cc2nc3ccc(Cl)cc3c(O)c21` (stereo unspecified), the “No. of cured mice” value is 2 in [6]; 5 in data set [7]; 4 in data set [9]; 4 in [10]; 4 in [11]; 2 in [13]. Moreover, the “Delta mean survival time” value in data set [8] came to 49.6; in data set [1], 10.3; in data set [14], 13.6; in data set [12] it was 8.6; in data set [2], 1.3.
Consider `O=c1c2c(n(O)c3ccc(Cl)cc13)CC(c1ccc(C(F)(F)F)cc1)C/C2=N\CCCN(CCO)CCO` (stereo unspecified), for which the “No. of cured mice” value is 4 in [6]; 5 in [7]; 1 in data set [9]; 5 in [10]; 5 in [11]; 2 in data set [13]. The “Delta mean survival time” value is recorded as 14.8 in data set [1], 9.5 in [14] and 12 in data set [12].
With `CN(C)CCC/N=C1\CC(c2ccc(C(F)(F)F)cc2)Cc2nc3ccc(F)cc3c(O)c21` (stereo unspecified), the “No. of cured mice” value in data set [6] is on record as 4; in [7] it was 1. Further, in data set [1], the “Delta mean survival time” value came to 14.9. Besides, the results for the “No. of toxic deaths” value in data set [3] and in data set [5] were 4 and 5, respectively.
Take `CN(C)CCC/N=C1\CC(c2ccc(C(F)(F)F)cc2)Cc2nc3ccc([N+](=O)[O-])cc3c(O)c21` (stereo unspecified): the “No. of cured mice” value in data set [7] turned out to be 4; in data set [9] it was 1; in [10], 3; in [11], 1. The “Delta mean survival time” value in data set [1] worked out at 5.4; in data set [14] it was 8.9; in data set [12] it was 2.2; in data set [4], 11.6. For the same compound, the “No. of toxic deaths” value is 2 in data set [15] and 4 in [5].
